Assay results published in ChEMBL document CHEMBL1142064, “Concentration-dependent effects of caspofungin on the metabolic activity of Aspergillus species” (2007).

Legend:
Assay type in all cases: functional
Aspergillus fumigatus [1] = test: Metabolic activity of Aspergillus fumigatus at 8 ug/ml by XTT assay relative to control
Method in brief: (§1)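 Optimized XTT read-out (100 μg/ml XTT, 6.25 μM menadione, 2 h at 37°C) applied after 48 h caspofungin exposure. Percent metabolic activity in the 8 μg/ml well, calculated as background-corrected absorbance (450/630 nm) relative to the drug-free control. Compared within each species against the value at the concentration giving the lowest activity.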

Aspergillus terreus [2] = test: Metabolic activity of Aspergillus terreus by XTT assay relative to control
Method in brief: (§2)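 Wells from the 48 h caspofungin microdilution (0.008 to 8 μg/ml) were read right after microscopic MEC reading. XTT plus menadione was added to final 100 μg/ml XTT and 6.25 μM menadione, then incubated 2 h at 37°C and shaken. Absorbance read at 450 nm with 630 nm reference. Percent metabolic activity = background-subtracted drug well / background-subtracted drug-free control × 100. Triplicate.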

Aspergillus terreus [3] = test: Metabolic activity of Aspergillus terreus at 0.5 ug/ml after 2 hrs by XTT assay relative to control; method in brief: as §2
Aspergillus terreus [4] = test: Metabolic activity of Aspergillus terreus at 1 ug/ml after 2 hrs by XTT assay relative to control; method in brief: as §2
Aspergillus terreus [5] = test: Antifungal activity against Aspergillus terreus after 48 hrs; settings: read-out: MEC
Method in brief: (§3)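 Broth microdilution following CLSI M38-A in RPMI 1640 with l-glutamine, no bicarbonate, buffered to pH 7.0 with 0.165 M MOPS. Caspofungin twofold dilutions, 0.008 to 8 μg/ml final. Inoculum 2.5 × 10⁴ conidia/ml of clinical isolates. Incubation 37°C for 48 h. MEC read microscopically as the lowest concentration giving short, stubby, highly branched hyphae. Run in triplicate.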

Aspergillus terreus [6] = test: Metabolic activity of Aspergillus terreus determined as X-MEC relative to control
Method in brief: (§4)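 X-MEC: lowest caspofungin concentration whose percent metabolic activity (optimized XTT, 100 μg/ml XTT, 6.25 μM menadione, 2 h, after 48 h incubation) is at or below a species-specific cutoff. Cutoffs were tested in 5% steps around the species median activity at the microscopic MEC and chosen for best ±1 dilution agreement with the microscopic MEC.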

Aspergillus flavus [7] = test: Metabolic activity of Aspergillus flavus at 0.25 ug /ml using after 2 hrs by XTT assay relative to control; method in brief: as §2
Aspergillus fumigatus [8] = test: Metabolic activity of Aspergillus fumigatus at 0.75 ug/ml after 2 hrs by XTT assay relative to control; method in brief: as §2
Aspergillus fumigatus [9] = test: Metabolic activity of Aspergillus fumigatus determined as X-MEC relative to control; method in brief: as §4
Aspergillus flavus [10] = test: Metabolic activity of Aspergillus flavus at 2 ug /ml after 2 hrs by XTT assay relative to control; method in brief: as §2
Aspergillus flavus [11] = test: Antifungal activity against Aspergillus flavus after 48 hrs; settings: read-out: MEC; method in brief: as §3
Aspergillus fumigatus [12] = test: Antifungal activity against Aspergillus fumigatus after 48 hrs; settings: read-out: MEC; method in brief: as §3
Aspergillus flavus [13] = test: Metabolic activity of Aspergillus flavus at 8 ug/ml by XTT assay relative to control; method in brief: as §1
Aspergillus terreus [14] = test: Metabolic activity of Aspergillus terreus at 8 ug/ml by XTT assay relative to control; method in brief: as §1
Aspergillus fumigatus [15] = test: Metabolic activity of Aspergillus fumigatus by XTT assay relative to control; method in brief: as §2
Aspergillus fumigatus [16] = test: Metabolic activity of Aspergillus fumigatus at 0.5 ug/ml after 2 hrs by XTT assay relative to control; method in brief: as §2
Aspergillus flavus [17] = test: Metabolic activity of Aspergillus flavus determined as X-MEC relative to control; method in brief: as §4

SMILES: CC[C@H](C)C[C@H](C)CCCCCCCCC(=O)N[C@H]1C[C@@H](O)[C@@H](NCCN)NC(=O)[C@@H]2[C@@H](O)CCN2C(=O)[C@H]([C@H](O)CCN)NC(=O)[C@H]([C@H](O)[C@@H](O)c2ccc(O)cc2)NC(=O)[C@@H]2C[C@@H](O)CN2C(=O)[C@H]([C@@H](C)O)NC1=O [CASPOFUNGIN]
- Activity (Aspergillus fumigatus [1]): 51%
- MMC (Aspergillus terreus [2]): 1 µg/mL
- Activity (Aspergillus terreus [3]): 53%
- Activity (Aspergillus terreus [4]): 38%
- minimal effective concentration (Aspergillus terreus [5]): 0.5 µg/mL
- Activity (Aspergillus terreus [6]): 65%
- Activity (Aspergillus flavus [7]): 25%
- Activity (Aspergillus fumigatus [8]): 28%
- Activity (Aspergillus fumigatus [9]): 60%
- Activity (Aspergillus flavus [10]): 17%
- minimal effective concentration (Aspergillus flavus [11]): 0.25 µg/mL
- minimal effective concentration (Aspergillus fumigatus [12]): 0.5 µg/mL
- Activity (Aspergillus flavus [13]): 20%
- Activity (Aspergillus terreus [14]): 57%
- MMC (Aspergillus fumigatus [15]): 0.75 µg/mL
- Activity (Aspergillus fumigatus [16]): 42%
- Activity (Aspergillus flavus [17]): 40%
